Only a selection was taken, and hits are over-represented in it overall.
MPTP block: permeability transition pore inhibition; isolated mouse mitochondria, Ca2+ swelling absorbance, 30 min; inhibition, % at 10 µM; 360,000 tested, 1.4% active; AID 602449;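 active = inhibition of 50% or more, scaled per plate between neutral and stimulator controls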;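 also: 0% = DMSO wells given calcium and 100% = 1 mM EGTA wells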
Lmaj promast: reduces viability of Leishmania major promastigotes; resazurin fluorescence viability; inhibition, % at 10 µM; 200,000 tested, 9% active; AID 1063; in the data active = inhibition above about 50%;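 also: promastigotes grown with compound for 44 hours at 28 °C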
Lipid droplet: modulators of hepatic lipid droplet formation; 240,000 tested, 0.4% active; AML12 mouse hepatocytes, oleate lipid droplets, BODIPY imaging; inhibition, % at 6.5 µM;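 active = lipid droplet intensity inhibited by at least 50%, with more than 500 cells counted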
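Technique: fluorescence imaging, 20x objective, two fields per well / Assay system: AML12 hepatocytes (mouse) / Measure: % inhibition of lipid droplet signal / Doses: 6.5 µM single-point dosing / Incubation: overnight exposure / Reagent: 100 µM oleic acid challenge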
T cruzi inh: blocks replication of Trypanosoma cruzi; T. cruzi beta-gal in NIH3T3, luminescence, 90 h; inhibition, % (concentration not given with the values); AID 1885; 300,000 tested, 1.4% active;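 active = mean inhibition across valid replicates above about 55%, limit read from the data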;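 also: signal also drops with host cell toxicity which is not excluded here; 0% = plate median of DMSO wells and 100% = zero luminescence signal; higher percent means less beta-gal luminescence so fewer parasites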
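System: NIH/3T3 fibroblasts plus reporter T. cruzi. Medium: DMEM plus 2% FBS. Probe or stimulus: 5000 reporter trypomastigotes per well. Compound: single 50 nL compound addition per well in DMSO. Incubation: co-culture of at least 90 h after 3 h attachment. Detection: GalScreen β-gal luminescence, detergent lysis, 60 min. Evaluation: parasite load inhibition, %.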
DTT redox prof: compounds producing H2O2 with reducing agent – biochemical, NIH compound library profiling, artefact control for MLSCN library redox annotation, primary screen | AID 878 | DTT-dependent redox cycling H2O2, phenol red/HRP absorbance; 100% = 100 µM peroxide control, 0% = buffer | activation, % at 10 µM | 200,000 tested, 0.03% active;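 active = activation of at least 50% relative to the plate's high and low controls in the primary single-dose screen; inactive = activation below 50%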;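 also: compound incubated with DTT at 0.8 mM final as the reducing agent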
* marks the source's active call; other numbers are inactive results; ? = inconclusive; / = not tested or not shown.

SMILES	MPTP block	Lmaj promast	Lipid droplet	T cruzi inh	DTT redox prof
O=C(c1ccc2c(c1)OCO2)C1CCCN(Cc2ccc3nsnc3c2)C1 (configuration not stated)	-0.8	91.8*	-8.4	31.1	-0.1
CCCCn1nc(C(=O)Nc2nc3c(s2)CCCC3)c2ccccc2c1=O	-2.6	42.3	-8.4	56.1*	-0.1
CC(C)(C)c1ccc(S(=O)(=O)NC(=O)C2(C)CCN2C(=O)C2CC2)cc1 (configuration not stated)	-0.3	/	/	/	/
O=C(CN(c1cccc([N+](=O)[O-])c1)S(=O)(=O)c1ccccc1)N1CCCCC1	-1.5	/	-9.2	-8.8	/
CCN(C(=O)COC(=O)/C(=C/c1ccccc1)NC(C)=O)c1c(N)n(Cc2ccccc2)c(=O)[nH]c1=O	-0.7	/	/	/	/
CC1=CSC2=NC(=O)/C(=C\c3cccn3-c3ccccc3)C(=N)N12	1.6	87.6*	-2.0	-7.4	-0.1
Cc1cc(C(=O)CSc2cccc[n+]2[O-])c(C)n1-c1ccc(Br)cc1	/	94.5*	7.8	1.9	0.6
COc1ccc(-c2nnc(SCC(=O)N3CCCC3=O)n2N)cc1OC	-1.5	/	/	/	/
Cc1ccc2c(c1)c(/C=C/c1cc[n+](C)cc1)c(C)n2C	-0.1	/	-16.7	66.2*	/
CC(=O)Nc1ccc(OS(=O)(=O)c2ccc(Cl)cc2)cc1	-1.0	/	/	-1.5	/
CC1(C)O[C@@H]2[C@H](O1)[C@@H](CO)O[C@H]2n1ccc(=O)[nH]c1=O	-1.0	/	/	/	/
COCCn1c(N)c(C(=O)NCC2CCCO2)c2nc3ccccc3nc21 (configuration not stated)	-1.5	16.0	/	7.7	-1.4
O=C(NCc1ccco1)/C(=C/c1ccc(Br)cc1)NC(=O)c1ccco1	-2.6	/	12.5	12.1	/
COc1cccc(NC(=S)NCCC(c2ccccc2)c2ccccc2)c1	3.8	100.4*	/	19.6	-5.1
CSc1nc2nccc(/C=C\c3ccccc3)n2n1	2.6	85.6*	/	1.6	-5.1
O=C(Nc1nc(-c2ccccn2)cs1)c1cc2ccccc2o1	-5.0	100.1*	21.3	76.9*	-0.1
Cc1cc(/C=C2\C(=N)N3C(SCc4ccccc4)=NSC3=NC2=O)c(C)n1Cc1ccccc1	16.2	-8.1	-2.4	-12.7	-1.2
Cc1cc2c(cc1C)NC(c1c(C)n(C)n(-c3ccccc3)c1=O)C1=C(CC(C)(C)CC1=O)N2 (configuration not stated)	-0.5	100.2*	-4.1	55.0*	0.7
Cc1cn(CC(=O)NCCN2CCOCC2)c(=O)[nH]c1=O	-0.3	/	/	/	/
CN(/N=C/c1ccc(O)cc1O)c1nc(-c2ccccc2)cc(-c2ccccc2)n1	8.0	63.9*	0.5	?	-0.2
C[C@H](CO)N1C[C@H](C)[C@@H](CN(C)CC2CCCCC2)Oc2c(NC(=O)Cc3ccccc3)cccc2C1=O	-1.6	/	/	/	/
CCCCC(=O)Nc1cccc(-c2nc3ncccc3o2)c1C	-1.2	/	/	0.5	/
COc1ccc(N2CCN(C(=O)CSc3nnc4n3C(C)(C)Cc3ccccc3-4)CC2)cc1	17.1	25.4	-15.9	35.7	2.4
O=C(COC(=O)CCSc1ccc(Cl)cc1)NCc1ccccc1	-0.8	60.1*	9.9	-27.0	/
Cc1ccc2nc(-c3ccncc3)cc(C(=O)N3CCOCC3)c2c1	-1.7	/	-24.0	4.2	/
SMILES	MPTP block	Lmaj promast	Lipid droplet	T cruzi inh	DTT redox prof
CC(=O)Oc1ccc(C(=O)Nc2cc(NC(=O)c3ccc(OC(C)=O)cc3)cc(C(=O)NC(C)(C)C)c2)cc1	-0.7	34.1	3.7	6.8	/
OCCN1CCN(c2nc(NCc3ccco3)c3ccccc3n2)CC1	-0.7	25.0	-110.3	11.7	1.4
Cc1cc(-c2nn(-c3ccccc3F)cc2CNCCc2cnc[nH]2)c(C)s1	1.9	98.0*	-6.2	28.5	0.8
CC(C)OC(=O)c1ccc(NC(=O)c2ccco2)cc1	-3.7	55.6*	0.1	-1.9	0.0
NC(=S)N/N=C1/CCSc2ccc3ccccc3c21	-1.4	5.3	0.2	37.6	0.9
Cc1ccc(S(=O)(=O)N(CC(=O)NCc2ccc(F)cc2)C(=O)N2CCN(C)CC2)cc1	-0.4	/	/	-7.5	/
CC(C(=O)Nc1ccc(S(=O)(=O)N2CCOCC2)cc1)N1C(=O)C2CC=CCC2C1=O (configuration not stated)	-2.4	-6.1	15.9	-7.2	-0.3
O=c1[nH]nc(-c2n[nH]c(=O)o2)o1	-1.2	/	/	/	/
CC(C)=CCN1CCN(Cc2nc(-c3ccc(F)cc3)cs2)CC1CCO (configuration not stated)	2.1	/	0.9	19.4	/
CC(C)Oc1cccc(C(=O)NC(=S)Nc2cccc(NC(=O)c3ccccc3Cl)c2)c1	3.1	86.4*	-21.8	13.5	-0.5
CN1CCc2c(sc(NC(=O)c3ccco3)c2C(N)=O)C1	-0.5	/	-0.7	-5.0	/
CN(CCc1ccccc1)C(=O)c1cccc(NC(=O)Cc2cccc(NC(=O)C3CCN(C(=O)c4ccccc4)CC3)c2)c1	0.8	/	/	/	/
O=S1(=O)C=C(Sc2nnc(-c3ccccc3)o2)c2ccccc21	-0.4	17.2	/	63.2*	-0.8
CCCNC(=O)NC(=O)CSc1nc2ccccc2c(=O)n1Cc1ccncc1	-1.2	/	2.9	3.0	/
COc1cc(/C=N/Nc2ccc(F)cc2F)cc(OC)c1O	-0.6	67.9*	6.6	15.3	-0.4
COc1ccc2nc(NC(=O)C3CCN(S(=O)(=O)c4cccnc4)CC3)sc2c1	-0.6	54.3*	/	37.6	-0.7
O=c1c(Cl)c(NCc2ccccc2)cnn1C12CC3CC(CC(C3)C1)C2	-1.5	92.6*	-4.0	29.3	0.2
CN(c1ccccc1)S(=O)(=O)c1cccc(C(=O)Nc2ccc3c(c2)CCC3)c1	6.4	75.2*	1.3	11.2	3.1
C(=N\N(Cc1ccccc1)c1ccccc1)/c1cccnc1	-2.4	17.7	-14.3	23.9	-0.2
CCOC(=O)c1ccc2c(c1)NCc1cccc(OC)c1O2	0.7	/	4.9	6.3	/
COc1ccc(-c2nc(C(=O)NCCCN3CCOCC3)cc3c2[nH]c2ccccc23)cc1OC	1.1	/	/	21.3	/
c1ccc(COc2ccc(OCCCCN3CCCC3)cc2)cc1	5.6	92.1*	-29.7	40.1	-0.2
COc1ccccc1NC(=S)N1CCNC(=O)C1CC(=O)Nc1cccc(C)c1 (configuration not stated)	1.7	/	13.0	-3.1	/
COCCn1c(SCc2ccc(F)cc2)nc2ccccc2c1=O	1.6	/	-6.1	34.3	/
CC1CCC(C(C)C)C2=C1C(C#N)(C#N)C(C#N)(C#N)C(c1ccccc1)N2 (configuration not stated)	3.4	99.7*	/	-11.1	0.7
COCCCNC(=O)c1cc(Sc2nnc(C)s2)nc2ccccc12	1.8	/	3.2	-0.9	/
CC(=O)c1ccc(OCCCN2CCCCC2)cc1	0.4	88.1*	13.9	-12.6	0.0
O=C(NCCC1CC1(Cl)Cl)Nc1ccccc1 (configuration not stated)	6.0	/	-38.9	0.5	/
COc1ccc(C(=O)NCc2nnc(SCC(=O)N3CCc4ccccc43)n2Cc2ccccc2)cc1	1.3	64.5*	-6.1	14.2	0.1

Bioassay records deposited in PubChem BioAssay by several laboratories.
